In ChEMBL document CHEMBL3751698, “5,7-Disubstituted-[1,2,4]triazolo[1,5-a][1,3,5]triazines as pharmacological tools to explore the antagonist selectivity profiles toward adenosine receptors” (Eur J Med Chem, 2016):

Assays:
Adenosine receptor A2b = biological target: T1, Adenosine receptor A2b (Homo sapiens, UniProt P29275); assay: Antagonist activity at human A2B adenosine receptor expressed in CHO cell membranes assessed as inhibition of NECA stimulated adenylyl cyclase activity; type: functional, cell-based
T1 sequence (P29275 whole entry): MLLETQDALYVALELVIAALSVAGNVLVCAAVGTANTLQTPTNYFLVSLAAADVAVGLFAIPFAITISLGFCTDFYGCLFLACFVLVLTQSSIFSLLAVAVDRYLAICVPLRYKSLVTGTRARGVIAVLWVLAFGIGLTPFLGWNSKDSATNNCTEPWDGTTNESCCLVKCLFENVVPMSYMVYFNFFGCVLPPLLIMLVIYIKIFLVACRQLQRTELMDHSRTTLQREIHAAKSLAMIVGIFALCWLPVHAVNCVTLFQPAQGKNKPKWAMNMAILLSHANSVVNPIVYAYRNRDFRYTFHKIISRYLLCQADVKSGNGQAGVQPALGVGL
Outline: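 CHO cells stably expressing hA2B; crude membranes from a single high-speed spin, resuspended in 50 mM Tris/HCl pH 7.4 and used fresh. Incubated 20 min with about 150,000 cpm [α-32P]ATP in a mixture without EDTA and NaCl. IC50 for inhibition of NECA-stimulated cyclase obtained by Hill equation fit.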

Adenosine receptor A3 = biological target: T2, Adenosine receptor A3 (Homo sapiens, UniProt P0DMS8); assay: Displacement of [3H]HEMADO from human A3 adenosine receptor expressed in CHO cell membranes
T2 sequence (P0DMS8 whole entry): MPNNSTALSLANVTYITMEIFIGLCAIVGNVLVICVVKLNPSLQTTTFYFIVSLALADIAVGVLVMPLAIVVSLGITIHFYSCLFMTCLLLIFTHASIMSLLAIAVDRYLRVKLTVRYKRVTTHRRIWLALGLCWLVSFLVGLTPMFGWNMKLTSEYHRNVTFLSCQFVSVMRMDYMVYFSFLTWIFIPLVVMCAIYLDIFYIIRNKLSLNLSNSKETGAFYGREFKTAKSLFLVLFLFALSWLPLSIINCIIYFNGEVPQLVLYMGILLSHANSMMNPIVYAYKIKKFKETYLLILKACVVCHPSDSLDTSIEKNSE
Outline: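 Two-step centrifugation (1,000 x g, then 100,000 x g) of stably transfected CHO cells gave the membranes. Displacement of 1 nM [3H]HEMADO; nonspecific binding taken with 100 µM R-PIA. Ki computed from competition data.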

Homo sapiens [1] = species: Homo sapiens; assay: Selectivity index, ratio of Ki for human A3 adenosine receptor to Ki for human A2A adenosine receptor
Adenosine receptor A2a = Adenosine receptor A2a (Homo sapiens, UniProt P29274); assay: Displacement of [3H]NECA from human A2A adenosine receptor expressed in CHO cell membranes
Chain of Adenosine receptor A2a (P29274 whole entry): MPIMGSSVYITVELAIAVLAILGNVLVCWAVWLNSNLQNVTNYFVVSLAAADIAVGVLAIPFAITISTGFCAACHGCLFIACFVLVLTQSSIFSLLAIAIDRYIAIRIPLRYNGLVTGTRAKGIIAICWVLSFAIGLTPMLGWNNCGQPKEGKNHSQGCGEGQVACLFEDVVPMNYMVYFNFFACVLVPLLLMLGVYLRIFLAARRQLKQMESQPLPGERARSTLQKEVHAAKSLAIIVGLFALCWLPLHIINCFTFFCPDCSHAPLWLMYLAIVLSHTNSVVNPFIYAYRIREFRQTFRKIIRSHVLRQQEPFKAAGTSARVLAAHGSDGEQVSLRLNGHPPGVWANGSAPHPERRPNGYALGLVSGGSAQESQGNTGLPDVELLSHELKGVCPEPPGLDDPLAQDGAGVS
Outline: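 Crude membranes from stably transfected CHO cells, prepared by a two-step spin (1,000 x g, then 100,000 x g). Competition with 10 nM [3H]NECA, with nonspecific binding measured in presence of 100 µM R-PIA. Ki derived from competition experiments.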

Adenosine receptor A1 = biological target: T3, Adenosine receptor A1 (Homo sapiens, UniProt P30542); assay: Displacement of [3H]CCPA from human A1 adenosine receptor expressed in CHO cell membranes
T3 sequence (P30542 whole entry): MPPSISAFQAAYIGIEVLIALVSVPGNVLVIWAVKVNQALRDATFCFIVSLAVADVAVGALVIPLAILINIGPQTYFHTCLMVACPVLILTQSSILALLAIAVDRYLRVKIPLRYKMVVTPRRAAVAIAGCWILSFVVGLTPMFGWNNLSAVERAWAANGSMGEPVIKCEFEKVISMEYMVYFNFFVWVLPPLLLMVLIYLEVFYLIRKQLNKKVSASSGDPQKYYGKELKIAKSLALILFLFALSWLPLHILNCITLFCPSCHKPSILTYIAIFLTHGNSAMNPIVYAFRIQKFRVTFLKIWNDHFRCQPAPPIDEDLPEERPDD
Outline: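 Membranes from stably transfected CHO cells (1,000 x g spin to clear nuclei and debris, then 100,000 x g pellet), resuspended in binding buffer and frozen. Competition against 1 nM [3H]CCPA; nonspecific binding defined with 1 mM theophylline. Ki calculated from competition curves.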

Homo sapiens [2] = species: Homo sapiens; assay: Selectivity index, ratio of Ki for human A1 adenosine receptor to Ki for human A2A adenosine receptor

SMILES | IC50 (Adenosine receptor A2b) [nM] | Ki (Adenosine receptor A3) [nM] | Ratio Ki (Homo sapiens [1]) | Ki (Adenosine receptor A2a) [nM] | Ki (Adenosine receptor A1; read-out: Ki) [nM] | Ratio Ki (Homo sapiens [2]) | Ki (Adenosine receptor A1; cho)
CC(C)Nc1nc(NC(=O)Nc2ccccc2)n2nc(-c3ccco3)nc2n1 | > 30000 | 170 | 1.96 | 86.9 | 1180 | 13.6 | 
CC(C)Nc1nc(NC(=O)Cc2ccccc2)n2nc(-c3ccco3)nc2n1 | > 30000 | 257 | 0.65 | 393 | 7150 | 18.2 | 
c1coc(-c2nc3nc(NC4CCCCC4)nc(NC4CCCCC4)n3n2)c1 | > 30000 | 129 | 0.73 | 177 | 306 | 1.73 | 
CNc1nc(NCc2ccc(F)cc2)n2nc(-c3ccco3)nc2n1 | > 30000 | 557 | 2.37 | 235 | 3080 | 13.1 | 
O=C(Nc1nc(NC2CCCCC2)nc2nc(-c3ccco3)nn12)c1ccccc1 | > 30000 | 8500 | 8.33 | 1020 | 7560 | 7.41 | 
O=C(Nc1nc(NCc2ccccc2)nc2nc(-c3ccco3)nn12)c1ccccc1 | > 30000 | 250 | 2.63 | 95.2 | 1450 | 15.2 | 
c1ccc(CNc2nc(NC3CCCCC3)nc3nc(-c4ccco4)nn23)cc1 |  |  |  |  |  |  | ND(Insoluble)
CC(C)Nc1nc(NC2CCCCC2)n2nc(-c3ccco3)nc2n1 | > 30000 | 105 | 0.26 | 397 | 801 | 2.02 | 
c1ccc(CNc2nc(NC3CCCCC3)n3nc(-c4ccco4)nc3n2)cc1 | > 30000 | 455 | 29.9 | 15.2 | 63.9 | 4.2 | 
CC(C)Nc1nc(NCc2ccccc2)n2nc(-c3ccco3)nc2n1 | > 30000 | 114 | 0.29 | 394 | > 100000 | > 253 | 
O=C(Cc1ccccc1)Nc1nc(NC2CCCCC2)nc2nc(-c3ccco3)nn12 | > 30000 | 286 | 12.1 | 23.6 | 1010 | 42.8 | 
c1ccc(Oc2nc(NC3CCCCC3)n3nc(-c4ccco4)nc3n2)cc1 | > 30000 | 294 | 2.6 | 113 | 757 | 6.7 | 
Fc1ccc(CNc2nc(Oc3ccccc3)nc3nc(-c4ccco4)nn23)cc1 | > 30000 | > 100000 | > 110 | 905 | > 100000 | > 110 | 
CC(C)Nc1nc(N)n2nc(-c3ccco3)nc2n1 | > 30000 | 568 | 8.76 | 64.8 | 4310 | 66.5 | 
CNc1nc(NC(=O)c2ccccc2)n2nc(-c3ccco3)nc2n1 | > 30000 | 9240 | 47.6 | 194 | 10500 | 54.1 | 
